According to ChEMBL document CHEMBL5252510, “A Novel Potent Oral Series of VEGFR2 Inhibitors Abrogate Tumor Growth by Inhibiting Angiogenesis” (J Med Chem, 2016):

Experiments:
[1] = test system: BaF3; test: Antiproliferative activity against mouse BaF3 cells assessed as cell growth inhibition measured after 72 hrs by Alamar Blue assay; settings: BaF3, 72 h
[2] = target: Vascular endothelial growth factor receptor 1 (Homo sapiens, UniProt P17948); test: Inhibition of human recombinant GST-fused VEGFR1 kinase domain transphosphorylation expressed in baculovirus expression system using poly-Glu-Tyr (4:1) as substrate measured after 10 mins in presence of gamma-[33P]-ATP by scintillation counting analysis
Sequence of Vascular endothelial growth factor receptor 1 (P17948 whole entry, the tested form may be a part): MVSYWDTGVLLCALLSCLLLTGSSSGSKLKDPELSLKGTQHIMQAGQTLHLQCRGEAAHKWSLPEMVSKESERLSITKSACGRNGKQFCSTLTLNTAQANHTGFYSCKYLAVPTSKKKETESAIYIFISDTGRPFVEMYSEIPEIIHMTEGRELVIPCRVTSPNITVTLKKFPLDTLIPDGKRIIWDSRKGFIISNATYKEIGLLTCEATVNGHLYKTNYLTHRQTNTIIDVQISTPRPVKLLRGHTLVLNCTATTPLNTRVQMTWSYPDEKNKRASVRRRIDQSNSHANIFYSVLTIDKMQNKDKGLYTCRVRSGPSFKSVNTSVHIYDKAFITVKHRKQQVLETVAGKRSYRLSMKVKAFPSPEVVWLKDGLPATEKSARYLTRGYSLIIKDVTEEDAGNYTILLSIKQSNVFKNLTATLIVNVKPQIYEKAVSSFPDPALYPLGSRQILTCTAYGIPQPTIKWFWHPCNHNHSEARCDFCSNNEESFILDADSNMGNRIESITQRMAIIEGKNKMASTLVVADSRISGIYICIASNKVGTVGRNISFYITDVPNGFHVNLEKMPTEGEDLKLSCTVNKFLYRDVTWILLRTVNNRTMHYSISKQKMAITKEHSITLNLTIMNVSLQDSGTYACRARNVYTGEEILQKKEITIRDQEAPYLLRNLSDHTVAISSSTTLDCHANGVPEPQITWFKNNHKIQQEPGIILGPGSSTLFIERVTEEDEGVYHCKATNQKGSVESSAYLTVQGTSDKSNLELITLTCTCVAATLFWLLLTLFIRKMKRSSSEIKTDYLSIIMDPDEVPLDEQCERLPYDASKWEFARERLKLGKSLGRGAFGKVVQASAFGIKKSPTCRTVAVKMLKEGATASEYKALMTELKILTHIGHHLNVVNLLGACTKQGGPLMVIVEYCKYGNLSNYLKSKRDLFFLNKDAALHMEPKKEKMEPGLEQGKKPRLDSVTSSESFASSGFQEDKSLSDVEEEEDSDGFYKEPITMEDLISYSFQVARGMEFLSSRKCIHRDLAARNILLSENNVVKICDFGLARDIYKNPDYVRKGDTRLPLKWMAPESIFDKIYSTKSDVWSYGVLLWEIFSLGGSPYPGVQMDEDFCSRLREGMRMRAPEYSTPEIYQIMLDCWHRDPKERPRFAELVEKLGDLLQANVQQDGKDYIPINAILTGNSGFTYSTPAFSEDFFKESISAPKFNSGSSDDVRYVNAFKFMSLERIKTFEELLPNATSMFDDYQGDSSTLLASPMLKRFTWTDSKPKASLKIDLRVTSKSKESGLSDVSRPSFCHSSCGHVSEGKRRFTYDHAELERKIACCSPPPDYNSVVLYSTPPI
Method in brief: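 GST-fused kinase domains were expressed in baculovirus and purified on glutathione-Sepharose. 10 min at ambient temperature, stopped with EDTA. Filter binding and scintillation counting. IC50 by linear regression of percent inhibition.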

[3] = Half-life in Sprague-Dawley rat at 3 mg/kg, iv measured upto 24 hrs by HPLC/UV analysis; type: ADME, organism-based; settings: in vivo
Method in brief: (§1)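 Female Sprague Dawley rats, 8 weeks old, catheterized in the jugular vein and femoral artery, recovered 96 h. IV dose 3 mg/kg in ethanol/NMP/PEG400/5 % glucose (10/10/50/30). n=2. Plasma sampled at 5, 15, 30 min and 1, 2, 4, 6, 8, 24 h.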

[4] = Dose normalized AUC(0 to infinity) in Sprague-Dawley rat at 50 mg/kg, po measured upto 24 hrs by HPLC/UV analysis; type: ADME, organism-based; settings: in vivo
Method in brief: (§2)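 Female Sprague Dawley rats, 8 weeks old, catheterized. Oral suspension in 0.5 % carboxymethyl cellulose at 50 mg/kg, n=3. Bioavailability taken against 3 mg/kg iv. Plasma sampled 5 min–24 h. Cmax and AUC(0–∞) dose-normalized.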

[5] = Tmax in Sprague-Dawley rat at 50 mg/kg, po measured upto 24 hrs by HPLC/UV analysis; type: ADME, organism-based; settings: in vivo; method in brief: as §2
[6] = Dose normalized Cmax in Sprague-Dawley rat at 50 mg/kg, po measured upto 24 hrs by HPLC/UV analysis; type: ADME, organism-based; settings: in vivo; method in brief: as §2
[7] = test system: BaF3; test: Antiproliferative activity against mouse BaF3 cells expressing FLT3-ITD assessed as cell growth inhibition measured after 72 hrs by Alamar Blue assay; settings: BaF3, 72 h
[8] = Toxicity in C57BL/6jNpa mouse harbouring mouse B16-BL6 cells assessed as effect on hematocrit levels at 3 mg/kg, po qd administered started on day 7 post implantation measured after 21 days; type: organism-based; settings: in vivo, 504 h, time 7-21 day
Method in brief: (§3)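 B16/BL6 melanoma cells (50000) injected intradermally into dorsal pinna of both ears of female mice (18–20 g). Randomized on day 7 into groups of 5-6 by primary tumor size, then dosed orally once daily for 14 days in PEG300 or PEG200. Sacrificed day 21; blood analysed directly for platelets, red and white cell counts, hematocrit. Body and spleen weight recorded versus healthy naive mouse.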

[9] = Toxicity in C57BL/6jNpa mouse harbouring mouse B16-BL6 cells assessed as drug tolerability at 3 mg/kg, po qd administered started on day 7 post implantation measured after 21 days; type: organism-based; settings: in vivo, 504 h, time 7-21 day
Method in brief: (§4)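 Female C57BL/6JNpa mice received 50000 B16/BL6 cells intradermally in both ear pinnae. Randomized on day 7 into groups of 5–6, then dosed 3 mg/kg p.o. daily in PEG200/PEG300 for 14 days. Behavior and well-being were observed. On day 21, blood was analysed for platelet, red and white cell counts and hematocrit.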

[10] = Toxicity in C57BL/6jNpa mouse harbouring mouse B16-BL6 cells assessed as effect on body weight at 3 mg/kg, po qd administered started on day 7 post implantation measured after 21 days; type: organism-based; settings: in vivo, 504 h, time 7-21 day; method in brief: as §3
[11] = Toxicity in VEGF-induced FVB mouse model at 0.3 to 3 mg/kg, po qd treated for 4 to 6 hrs prior to chamber implantation and continuing for 4 days measured after 24 hrs post last dose; type: organism-based; settings: in vivo, 120 h, dose 0.3-3 mg/kg, time 5 day
Method in brief: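 Female FVB mice (18–20 g), groups of 6. Porous chambers with VEGF (2 μg/mL) in 0.5 mL 0.8 % agar with heparin (20 U/mL) implanted subcutaneously in flank. Oral dosing once daily in 100 % PEG200 (5 mL/kg), starting 4-6 h before implantation, for 4 days; chambers removed 24 h after last dose. Animals observed for signs of toxicity.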

[12] = test system: BaF3; test: Antiproliferative activity against mouse BaF3 cells expressing Tel-IGF-1R assessed as cell growth inhibition measured after 72 hrs by Alamar Blue assay; settings: BaF3, 72 h
[13] = test system: BaF3; test: Antiproliferative activity against mouse BaF3 cells expressing Tel-KDR-myc1.3 assessed as cell growth inhibition measured after 72 hrs by Alamar Blue assay; settings: BaF3, 72 h
[14] = Oral bioavailability in Sprague-Dawley rat at 50 mg/kg measured upto 24 hrs by HPLC/UV analysis; type: ADME, organism-based; settings: in vivo; method in brief: as §2
[15] = test system: BaF3; test: Antiproliferative activity against mouse BaF3 cells expressing NPM-ALK assessed as cell growth inhibition measured after 72 hrs by Alamar Blue assay; settings: BaF3, 72 h
[16] = Toxicity in C57BL/6jNpa mouse harbouring mouse B16-BL6 cells assessed as effect on white blood cell count at 3 mg/kg, po qd administered started on day 7 post implantation measured after 21 days; type: organism-based; settings: in vivo, 504 h, time 7-21 day; method in brief: as §3
[17] = Toxicity in C57BL/6jNpa mouse harbouring mouse B16-BL6 cells assessed as effect on animal behavior at 3 mg/kg, po qd administered started on day 7 post implantation measured after 21 days; type: organism-based; settings: in vivo, 504 h, time 7-21 day; method in brief: as §4
[18] = test system: HUVEC; test: Antiproliferative activity against bFGF-stimulated HUVEC cells assessed as cell growth inhibition measured after 24 hrs by BrdUrd incorporation based spectrophotometric analysis; settings: Homo sapiens
[19] = Clearance in Sprague-Dawley rat at 3 mg/kg, iv measured upto 24 hrs by HPLC/UV analysis; type: ADME, organism-based; settings: in vivo; method in brief: as §1
[20] = test system: BaF3; test: Antiproliferative activity against mouse BaF3 cells expressing PTC3-RET assessed as cell growth inhibition measured after 72 hrs by Alamar Blue assay; settings: BaF3, 72 h
[21] = Toxicity in C57BL/6jNpa mouse harbouring mouse B16-BL6 cells assessed as effect on animal well-being at 3 mg/kg, po qd administered started on day 7 post implantation measured after 21 days; type: organism-based; settings: in vivo, 504 h, time 7-21 day; method in brief: as §4
[22] = test system: HUVEC; test: Antiproliferative activity against VEGF-stimulated HUVEC cells assessed as cell growth inhibition measured after 24 hrs by BrdUrd incorporation based spectrophotometric analysis; settings: Homo sapiens
[23] = test system: BaF3; test: Antiproliferative activity against mouse BaF3 cells expressing ERBB2 V659E mutant assessed as cell growth inhibition measured after 72 hrs by Alamar Blue assay; settings: BaF3, 72 h
[24] = test system: BaF3; test: Antiproliferative activity against mouse BaF3 cells expressing Bcr-ABL assessed as cell growth inhibition measured after 72 hrs by Alamar Blue assay; settings: BaF3, 72 h
[25] = test system: BaF3; test: Antiproliferative activity against mouse BaF3 cells expressing Tel-FGFR3 assessed as cell growth inhibition measured after 72 hrs by Alamar Blue assay; settings: BaF3, 72 h
[26] = test system: B16-BL6; test: Antitumor activity against mouse B16-BL6 cells implanted in C57BL/6jNpa mouse assessed as primary tumor growth inhibition by measuring T/C ratio at 3 mg/kg, po qd administered started on day 7 post implantation measured after 21 days; type: functional; settings: time 7-21 day
Method in brief: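 Female C57BL/6JNpa mice, 50000 B16/BL6 cells intradermally in both ear pinnae; primary tumor area (mm²) imaged days 7, 14, 21; randomized day 7 into groups of 5-6, oral dosing in PEG200 or PEG300 vehicle daily (or every 2 days) for 14 days; day 21 cervical lymph nodes weighed, metastasis lysates assayed for TIE-2 by ELISA; T/C ratios.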

[27] = test system: BaF3; test: Antiproliferative activity against mouse BaF3 cells expressing KIT D816V mutant assessed as cell growth inhibition measured after 72 hrs by Alamar Blue assay; settings: BaF3, 72 h

| Structure (SMILES) | IC50 [1] [µM] | IC50 [2] [µM] | half-life [3] [h] | IC50 [7] [µM] | Activity [9] | Activity [10] | Activity [11] | IC50 [12] [µM] | IC50 [13] [µM] | IC50 [15] [µM] | Activity [17] | IC50 [18] [µM] | IC50 [20] [µM] | Activity [21] | IC50 [22] [nM] | IC50 [23] [µM] | IC50 [24] [µM] | IC50 [25] [µM] | T/C [26] | IC50 [27] [µM] | other results |
| --- | --- | --- | --- | --- | --- | --- | --- | --- | --- | --- | --- | --- | --- | --- | --- | --- | --- | --- | --- | --- | --- |
| Nc1cc(Oc2ccc3c(C(=O)Nc4ccc(F)c(C(F)(F)F)c4)cccc3c2)ncn1 | > 10 | 0.333 | 18.3 | 4.78 | Non-Toxic | Non-Toxic | Non-Toxic | > 10 | 0.005 | > 10 | Non-Toxic | 0.206 | 0.04 | Non-Toxic | 0.003 | > 10 | > 10 | 2.66 | 0.34 | 7.8 | AUC/dose [4]: 4.19 µmol·h/L; Tmax [5]: 8 h; Cmax/dose [6]: 80 nM; Activity [8]: Non-Toxic; bioavailability [14]: 9%; Activity [16]: Non-Toxic; clearance [19]: 0.833 mL/min/kg |
| Nc1cc(Oc2ccc3c(C(=O)Nc4cccc(C(F)(F)F)c4)cccc3c2)ncn1 | > 10 | 0.081 | 4.1 | 5.65 | Non-Toxic | Non-Toxic | Non-Toxic | > 10 | 0.002 | > 10 | Non-Toxic | > 3 | 0.009 | Non-Toxic | 1.7 | > 10 | 9.5 | 2.28 | 0.22 | 8 | AUC/dose [4]: 0.67 µmol·h/L; Tmax [5]: 4 h; Cmax/dose [6]: 50 nM; Activity [8]: Non-Toxic; bioavailability [14]: 5%; Activity [16]: Non-Toxic; clearance [19]: 3 mL/min/kg |
| O=C(Nc1cccc(C(F)(F)F)c1)c1cccc2cc(Oc3cc(CO)ncn3)ccc12 [BFH-772] | > 10 | 1.7 |  | > 10 | Non-Toxic | Non-Toxic | Non-Toxic | 7.2 | 0.002 | > 10 | Non-Toxic | > 3 | 0.104 | Non-Toxic | < 0.01 | > 10 | 7.5 | 6.54 | 0.26 | > 10 |  |
| Nc1nccc(Oc2ccc3c(C(=O)Nc4cccc(C(F)(F)F)c4)cccc3c2)n1 | > 10 | 0.82 |  | > 10 | Non-Toxic | Non-Toxic | Non-Toxic | > 10 | 0.004 | > 10 | Non-Toxic | > 3 | 0.152 | Non-Toxic | 0.12 | > 10 | 4.75 | 8.27 | 0.46 | > 10 |  |
| Nc1nccc(Oc2ccc3c(C(=O)Nc4ccc(F)c(C(F)(F)F)c4)cccc3c2)n1 | > 10 | 0.223 | 16 | 8.2 | Non-Toxic | Non-Toxic | Non-Toxic | 8.9 | 0.009 | > 10 | Non-Toxic | > 0.01 | 0.226 | Non-Toxic | 0.077 | > 10 | > 10 | 8.26 | 0.1 | 8.51 | AUC/dose [4]: 1.37 µmol·h/L; Tmax [5]: 5 h; Cmax/dose [6]: 70 nM; Activity [8]: Non-Toxic; bioavailability [14]: 9%; Activity [16]: Non-Toxic; clearance [19]: 2.83 mL/min/kg |
